The record followed here is ChEMBL document CHEMBL1135469, “Design, synthesis, and antiproliferative activity of some new pyrazole-fused amino derivatives of the pyranoxanthenone, pyranothioxanthenone, and pyranoacridone ring systems: a new class of cytotoxic agents” (J Med Chem, 2002).

Structures are written as SMILES.

The subject of assay [1] is HT-29. Nature of the assay: In vitro cytotoxic activity against human colon HT-29 cell line. The format is functional, cell-based. In short, it runs like this:
(§1)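 MTT assay on human cells grown in DMEM with 10% FBS and penicillin/streptomycin at 37 °C, 5% CO2. About 5000 cells/well; compounds diluted with DMSO are added after 24 h for 48 h. Then 1 mg/mL MTT (final) in serum-free, phenol-red-free RPMI for 4 h. Formazan dissolved in 2-propanol, OD 550 nm (ref 690 nm).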

Assay [2] has as its system MDA-MB-231. The assay is described as follows: In vitro cytotoxic activity against human breast MDA-MB-231 cell line. The format is functional, cell-based. Summed up:
as §1

For assay [3], the system named is HRT-18 cell line. The assay is described as follows: In vitro inhibition of HRT-18 (human colon) cell proliferation. The format is functional, cell-based. In short, it runs like this: as §1
A further assay deals with Calf thymus DNA. Nature of the assay: In vitro inhibition of calf thymus DNA/ethidium bromide complex formation. It counts as nucleic-acid assay. Summed up:
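Ethidium displacement: compounds added to 5 mM Tris-HCl/0.5 mM EDTA buffer, pH 8, containing calf thymus DNA (1 µg/mL) and ethidium bromide (1 µg/mL). EC50 is the concentration halving DNA/ethidium complex fluorescence. Mean of two experiments.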

Assay [4] has as its system A549. The assay is described as follows: In vitro cytotoxic activity against human lung A549 cell line. The format is functional, cell-based. In short, it runs like this:
as §1

In a further assay the test system is L1210. Nature of the assay: In vitro cytotoxic activity against murine leukemia cell line L1210. It counts as functional, cell-based. The conditions noted are these: Mus musculus.
Assay [5] has as its system HCT-116. The assay is described as follows: In vitro cytotoxic activity against human colon HCT116 cell line. It counts as functional, cell-based. In short, it runs like this:
as §1

For assay [6], the system named is HT-29. Nature of the assay: In vitro cytotoxic activity against human colon HT-29 cell line ( standard deviation in parenthesis). It counts as functional, cell-based. In short, it runs like this:
as §1

In assay [7] the test system is HCT-116. The assay is described as follows: In vitro cytotoxic activity against human colon HCT116 cell line ( standard deviation in parenthesis). It counts as functional, cell-based. Summed up: as §1
For assay [8], the system named is MDA-MB-231. Nature of the assay: In vitro cytotoxic activity against human breast MDA-MB-231 cell line ( standard deviation in parenthesis). The format is functional, cell-based. In short, it runs like this: as §1
Assay [9] has as its system HRT-18 cell line. The assay is described as follows: In vitro cytotoxic activity against human colon […] cell line ( standard deviation in parenthesis). The format is functional, cell-based. In short, it runs like this:
as §1

Assay [10] concerns A549. The assay is described as follows: In vitro cytotoxic activity against human lung A549 cell line). It counts as functional, cell-based. In short, it runs like this: (§2)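 MTT assay on human tumour cells grown in DMEM with 10% FBS, penicillin and streptomycin at 37 °C, 5% CO2. About 5000 cells/well were seeded, and compounds diluted with DMSO were added after 24 h. After 48 h exposure, 1 mg/mL MTT (final) was added for 4 h. Formazan was dissolved in 2-propanol and read at 550 nm (reference 690 nm).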

The test system of assay [11] is HRT-18 cell line. Nature of the assay: In vitro cytotoxic activity against human colon HRT-18 cell line. The format is functional, cell-based. Summed up: as §2
The subject of assay [12] is A549. Nature of the assay: In vitro cytotoxic activity against human lung A549 cell line ( standard deviation in parenthesis). It counts as functional, cell-based. Summed up:
as §2

For orientation: IC50 means the concentration needed to halve the response being measured. The EC50 is the concentration that produces a half-maximal response. Turning to `COc1cccc2c1Oc1c3c(cc4c1c-2nn4CCN(C)C)OC(C)(C)C=C3`, the concentration for half-maximal inhibition (IC50) in the assay on HT-29 [1] amounted to 9 µM; with MDA-MB-231 [2], 48 µM; in the assay with HRT-18 cell line [3] it was 17 µM; with A549 [4], 50 µM; in the assay with L1210 it was 14.6 µM; in the assay on HCT-116 [5], 51 µM. The compound further showed an EC50 in the assay on Calf thymus DNA of 150 µM.
On to `CN1c2ccccc2-c2nn(CCOS(C)(=O)=O)c3cc4c(c1c23)C=CC(C)(C)O4`, for which the IC50 with HT-29 [6] stood at 20 µM; with L1210 it was 2.5 µM; in the assay on HCT-116 [7], 49 µM.
As to `CN(C)CCn1nc2c3c(c4c(cc31)OC(C)(C)C=C4)Oc1ccccc1-2`, the half-maximal inhibitory concentration (IC50) stood at 18 µM in the assay on HT-29 [1]; 50 µM with MDA-MB-231 [2]; 50 µM with HRT-18 cell line [3]; 32 µM in the assay with A549 [4]; 9.8 µM with L1210; 54 µM with HCT-116 [5]. Further, in the assay with Calf thymus DNA, the EC50 was determined as 431 µM.
On to `COc1cccc2c1Oc1c3c(cc4c1c-2nn4CCOS(C)(=O)=O)OC(C)(C)C=C3`, for which, in the assay with L1210, the half-maximal inhibitory concentration (IC50) is 26.7 µM.
Take `CCN(CC)CCn1nc2c3c(c4c(cc31)OC(C)(C)C=C4)Oc1c(OC)cccc1-2`: the 50% inhibitory concentration (IC50) in the assay with HT-29 [1] is 9 µM; in the assay with MDA-MB-231 [2], 11 µM; in the assay with HRT-18 cell line [3] it was 30 µM; in the assay with A549 [4] it was 33 µM; with L1210, 9.9 µM; in the assay on HCT-116 [5], 41 µM. In the assay on Calf thymus DNA, the EC50 came out at 273 µM.
`COc1cccc2c1Oc1c3c(cc4c1c-2nn4CCN1CCCCC1)OC(C)(C)C=C3`: the IC50 in the assay with HT-29 [1] was found to be 6 µM; in the assay on MDA-MB-231 [2], 37 µM; with HRT-18 cell line [3], 12 µM; with A549 [4], 31 µM; in the assay on L1210, 16.5 µM; with HCT-116 [5] it was 54 µM. Further, the midpoint of the response in the assay with Calf thymus DNA, the EC50, lay at 290 µM.
As to `COc1ccc2c(c1)-c1nn(CCOS(C)(=O)=O)c3cc4c(c(c13)N2C)C=CC(C)(C)O4`, the IC50 in the assay with MDA-MB-231 [8] was 12 µM; in the assay on HT-29 [6] it was 18 µM; in the assay on A549 [4], greater than 100 µM; in the assay with L1210 it was 0.4 µM; in the assay with HCT-116 [7] it was 12 µM.
`O=C1c2c(O)ccc(O)c2C(=O)c2c(NCCNCCO)ccc(NCCNCCO)c21` [MITOXANTRONE]: the 50% inhibitory concentration (IC50) with MDA-MB-231 [8] was 1 µM. In the assay with Calf thymus DNA, the concentration giving a half-maximal response (EC50) came out at 3.4 µM.
Consider `CC1(C)C=Cc2c(cc3c4c(nn3CCO)-c3ccccc3Oc24)O1`, for which the IC50 was 12 µM in the assay with HT-29 [1]; 100 µM in the assay with MDA-MB-231 [2]; 4 µM in the assay with HRT-18 cell line [3]; greater than 100 µM in the assay with A549 [4]; greater than 10 µM with L1210; 28 µM in the assay on HCT-116 [5].
In the case of `CC1(C)C=Cc2c(cc3c4c(nn3CCN3CCCC3)-c3ccccc3Oc24)O1`, the 50% inhibitory concentration (IC50) in the assay on HT-29 [1] turned out to be 9 µM; in the assay with MDA-MB-231 [2], 12 µM; in the assay with HRT-18 cell line [3] it was 30 µM; with A549 [4] it was 27 µM; with L1210, 8.3 µM; in the assay with HCT-116 [5], 42 µM.
Regarding `CC1(C)C=Cc2c(cc3c4c(nn3CCOS(C)(=O)=O)-c3ccccc3Oc24)O1`, the half-maximal inhibitory concentration (IC50) was 53 µM in the assay on MDA-MB-231 [8]; 22 µM in the assay on HRT-18 cell line [9]; 24 µM with HT-29 [6]; greater than 100 µM in the assay on A549 [4]; 31.9 µM in the assay with L1210; 33 µM with HCT-116 [7].
In the case of `COc1cccc2c1Oc1c3c(cc4c1c-2nn4CCN1CCCC1)OC(C)(C)C=C3`, the IC50 worked out at 8 µM in the assay with HT-29 [1]; 11 µM in the assay on MDA-MB-231 [2]; 60 µM in the assay on HRT-18 cell line [3]; 33 µM in the assay with A549 [4]; 10.6 µM in the assay with L1210; 43 µM in the assay with HCT-116 [5]. In the assay with Calf thymus DNA, this compound gave an EC50 of 71.7 µM.
With `CCN(CC)CCn1nc2c3c(c4c(cc31)OC(C)(C)C=C4)Oc1ccccc1-2`, the IC50 in the assay on HT-29 [1] is 9 µM; in the assay with MDA-MB-231 [2], 9 µM; with HRT-18 cell line [3], 5 µM; with A549 [4], 10 µM; in the assay with L1210 it was 9.1 µM; in the assay with HCT-116 [5] it was 40 µM.
For the compound `CC1(C)C=Cc2c(cc3c4c(nn3CCOS(C)(=O)=O)-c3ccccc3Sc24)O1`, the concentration for half-maximal inhibition (IC50) with MDA-MB-231 [8] was greater than 100 µM; with HRT-18 cell line [9], 30 µM; in the assay with HT-29 [6] it was 45 µM; with L1210, 15 µM; in the assay with HCT-116 [7], 44 µM. In the assay on Calf thymus DNA, this compound returned an EC50 greater than 500 µM.
Turning to `COc1cccc2c1Oc1c3c(cc4c1c-2nn4CCO)OC(C)(C)C=C3`, the IC50 is greater than 100 µM with HT-29 [1]; greater than 100 µM in the assay on MDA-MB-231 [2]; greater than 100 µM in the assay with HRT-18 cell line [3]; greater than 100 µM in the assay on A549 [4]; greater than 10 µM in the assay on L1210; 64 µM with HCT-116 [5]. This compound also registered an EC50 with Calf thymus DNA of 274 µM.
Take `COc1cc2c(c3c1c(=O)c1ccccc1n3C)C=CC(C)(C)O2` [ACRONINE]: the IC50 with HT-29 [1], in the assay with A549 [10], in the assay with HRT-18 cell line [11] and in the assay on HCT-116 [5] was greater than 100 µM each time. The EC50 in the assay with Calf thymus DNA was 270 µM.
Consider `Cc1c2ccncc2c(C)c2c1[nH]c1ccccc12` [ELLIPTECINE], for which the IC50 with MDA-MB-231 [8] stood at 2.3 µM; in the assay with HT-29 [6], 15 µM; in the assay on A549 [12], 10 µM. A half-maximal response in the assay with Calf thymus DNA (EC50) required 22.2 µM.
As for `CC1(C)C=Cc2c(cc3c4c(nn3CCN3CCCCC3)-c3ccccc3Oc24)O1`, the IC50 in the assay on HT-29 [1] amounted to 6.5 µM; with MDA-MB-231 [2] it was 20 µM; in the assay with HRT-18 cell line [3], 10 µM; in the assay on A549 [4], 15 µM; in the assay on L1210, 10.1 µM; in the assay on HCT-116 [5], 20 µM.
